Screening results deposited in PubChem by Broad Institute.
The list is not random: actives were taken first. Their share in the collection is about 1.6%.
dFosB activator = activators of mouse delta FosB homodimer. purified delta FosB, TAMRA-CDK5 oligo fluorescence polarization; percent of positive-control signal above neutral wells. activation, % at 25 µM. 0.99% of 340,000 active;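 active means mean activation above about 17%, with every replicate also reaching it, limit read from the data, passing the limit was not always enough; inconclusive means only one of the two conditions met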
SR-BI DiI-HDL act = enhances SR-BI lipid uptake from DiI-HDL; CHO ldlA[mSR-BI] cells, DiI-HDL uptake fluorescence, 3 h; 100 = double the neutral-control signal; activation, % at 12.5 µM; 0.096% of 320,000 active;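 active means mean replicate activation of at least 60% and every replicate at or above 60%; inconclusive means mean or all-replicate condition met, but not both; inactive means mean below 60% and not all replicates reaching 60%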
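material = CHO ldlA[mSR-BI] cells | medium = Ham's F12 with 0.5% BSA, HEPES 25 mM, pH 7.4 | reagent = fluorescent DiI-HDL, 10 µg/mL final | compound dosing = single-point compound dose | incubation = 3 h, 37 °C | measured by = bottom-read fluorescence, 550/595 nm | measure = HDL uptake via cellular fluorescence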
SR-BI HDL uptake = mouse SR-BI HDL lipid transfer inhibition; Q61009; ldlA[mSR-BI] CHO cells, DiI-HDL uptake fluorescence, 3 h; inhibition, % at 12.5 µM; 0.96% of 320,000 active;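 active means mean replicate inhibition of at least 70% and a set share of replicates each scoring 70 or more; inconclusive means meets just one of the two criteria; inactive means fails both criteria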
S100A4 inh HTS = inhibitors of human S100A4 binding to myosin IIA peptide | AID 652163 | 0.14% of 360,000 active | S100A4/TAMRA-MyoIIA peptide fluorescence polarization | inhibition, % at 10.7 µM;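 active means mean inhibition of at least 70% across replicates, with every replicate also reaching that level; inconclusive means mean inhibition reaches 70% but some replicates fall short; inactive means mean inhibition below 70%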
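Compound dosing: one dose per compound; test system: human S100A4 monomer with TAMRA-labelled myosin IIA peptide; probe or stimulus: TAMRA-labelled myosin IIA heavy-chain peptide probe, 5 nM; medium: HEPES buffer with Ca2+, pH 7.2; schedule: 5 min incubation before reading; benchmarks: neutral control DMSO, positive control TFP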
RAD54 inh = RAD54 (human) branch migration inhibition; Q92698; 0.14% of 360,000 active; inhibition, % at 10.4 µM; RAD54 Holliday junction branch migration, FAM/BHQ fluorescence; AID 602329;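 active means mean normalized replicate activity at least 40 and at least half of replicates scoring 40 or more; inconclusive means only one of the two criteria met; inactive means mean below 40 and under half of replicates reaching 40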;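 further: inhibitors cause a drop in the FAM fluorescence signal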
Target sequence (Q92698 whole entry, looked up): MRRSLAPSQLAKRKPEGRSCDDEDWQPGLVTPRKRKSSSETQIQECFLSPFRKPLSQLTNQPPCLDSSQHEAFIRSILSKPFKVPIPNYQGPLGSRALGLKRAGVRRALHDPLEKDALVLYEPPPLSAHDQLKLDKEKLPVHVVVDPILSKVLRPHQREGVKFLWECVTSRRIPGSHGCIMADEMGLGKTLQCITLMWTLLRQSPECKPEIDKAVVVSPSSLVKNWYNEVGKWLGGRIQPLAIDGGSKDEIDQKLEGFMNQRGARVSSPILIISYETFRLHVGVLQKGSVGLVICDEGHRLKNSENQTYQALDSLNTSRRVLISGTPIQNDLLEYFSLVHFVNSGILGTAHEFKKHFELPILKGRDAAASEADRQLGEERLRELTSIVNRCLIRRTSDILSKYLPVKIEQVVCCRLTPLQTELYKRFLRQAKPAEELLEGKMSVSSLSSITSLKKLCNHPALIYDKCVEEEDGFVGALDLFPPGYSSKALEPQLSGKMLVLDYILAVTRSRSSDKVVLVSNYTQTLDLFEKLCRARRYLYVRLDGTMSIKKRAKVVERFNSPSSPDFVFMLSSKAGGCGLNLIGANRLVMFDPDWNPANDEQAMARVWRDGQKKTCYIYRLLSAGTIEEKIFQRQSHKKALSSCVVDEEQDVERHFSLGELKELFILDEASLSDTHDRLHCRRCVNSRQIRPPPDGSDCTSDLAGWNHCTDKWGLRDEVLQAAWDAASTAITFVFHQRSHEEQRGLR
PvdQ inh = P. aeruginosa PvdQ acylase inhibition; purified PvdQ acylase, fluorescence plate reader; inhibition, % at 10 µM; 0.063% of 340,000 active; in the data active means inhibition above about 30%, passing the limit was not always enough; inconclusive means no clear call, values can overlap the other calls
Rad54 DNA ctr = counter-screen for Rad54 inhibitors: DNA binding compounds. shares compounds with RAD54 inh. Acridine orange-DNA displacement, fluorescence polarization, 20 min. 8% of 460 active. AID 651673. AC50, µM (titrated, usually from 35 µM);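 active means signal drop giving an AC50 within twice the top valid tested concentration of each sample, actives reach about 35 µM in these data; inactive means activity opposite to expected, plus the rest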;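 further: polarization loss reports compound binding to salmon sperm DNA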
Numbers stand for hits; - = inactive; ? = inconclusive; . = no result given.

SMILES	dFosB activator	SR-BI DiI-HDL act	SR-BI HDL uptake	S100A4 inh HTS	RAD54 inh	PvdQ inh	Rad54 DNA ctr
C=CC(=O)Nc1ccc(N(C)c2ccnc(Nc3ccc(N4CCN(C)CC4)cc3)n2)cc1	50.1	-	-	-	74.6	-	-
Cc1cccn2c(=O)c3cc(C(=O)NCc4ccccc4)c(=N)n(CCCN4CCOCC4)c3nc12	-	.	.	-	61.1	-	-
CCC(=O)N(Cc1cc2cc(OC)ccc2[nH]c1=O)c1cc(C)ccc1C	-	-	-	.	?	-	-
C[C@H]1CN([C@@H](C)CO)C(=O)CCCn2nncc2CO[C@H]1CN(C)Cc1ccc(Cl)c(Cl)c1	.	.	.	-	-	.	.
COc1ccc(C(=O)N2C[C@@H]3[C@H](c4ccccc42)[C@@H](CO)N3C(=O)c2cccc(F)c2)cc1	.	.	.	-	-	.	.
COc1cccc(/C=C/C(=O)OCC(=O)Nc2ccc3[nH]c(=O)[nH]c3c2)c1OC	-	-	-	-	-	-	.
C[C@H]1CN([C@@H](C)CO)C(=O)c2cccc(NC(=O)Nc3cccc4ccccc34)c2O[C@@H]1CN(C)S(C)(=O)=O	.	.	.	-	-	.	.
CN(C)CCN(C(=O)c1ccc2ccccc2c1)c1nc2c(F)cccc2s1	-	-	-	-	-	-	.
Cc1ccc(S(=O)(=O)N2CCOCC2)c(C)c1NS(C)(=O)=O	-	-	-	.	?	-	-
CCC(=O)N1[C@@H]2CN(C(=O)c3ccncc3)c3ccccc3[C@@H]2[C@@H]1CO	.	.	.	-	-	.	.
CC(=O)Nc1cc(-c2cccc(C(=O)NCCN(C)C)c2)cn2c(-c3ccccc3)cnc12	.	.	.	-	64.3	.	-
COc1ccc(Nc2nc(N3CCCCC3)nc3ccccc23)c(OC)c1	-	-	-	.	55.2	-	-
C[C@H](CO)N1C[C@H](C)[C@H](CN(C)C)Oc2ncc(C3=CCCC3)cc2C1=O	.	.	.	-	-	.	.
CCOC(=O)c1cc(-c2ccncc2)nc2c1c(C)nn2-c1ccccn1	-	-	-	.	65.2	-	-
CCCNC(=O)[C@H]1N[C@H]2c3ccc(-c4cccc(F)c4)c(=O)n3C[C@H]2[C@@H]1CO	.	.	.	-	-	.	.
O=C(CCN1CCCCC1)N[C@H]1CC[C@H](CCNS(=O)(=O)c2ccc(Cl)cc2)O[C@H]1CO	.	.	.	-	-	.	.
O=C(C[C@H]1CC[C@@H](NC(=O)NC2CCCCC2)[C@H](CO)O1)NCc1ccc(F)cc1	.	.	.	-	-	.	.
Cc1ccc(S(=O)(=O)NCCNc2ccccc2[N+](=O)[O-])cc1	-	-	-	-	.	-	.
COc1cc2sc3cc(NCC[C@@H]4CCCN4C)ccc3c(=O)c2cc1OC	30	-	-	-	76	-	-
CCOC(=O)c1cnc2c(ccc3ccccc32)c1NCCCN(C)C	-	-	-	-	123.5	-	-
O=C(OC[C@@H]1[C@H]2c3ccccc3OC1(CO)N=C1SCCCN12)c1ccccc1	.	.	.	-	-	.	.
NCCN1CCN(CCN)CC1	-	-	-	.	50.1	-	-
COc1cc(C(=O)Nc2ccc3c(c2)OCCO3)ccc1OC(C)C	-	-	-	.	-	-	.
CNC(=O)COC(=O)c1ccc(NC(=O)CC#N)cc1	-	-	-	.	-	-	.
Cc1c(OCC(=O)NC2CC(C)(C)NC(C)(C)C2)ccc2c1oc(=O)c1ccccc12	-	-	-	-	67	-	-
SMILES	dFosB activator	SR-BI DiI-HDL act	SR-BI HDL uptake	S100A4 inh HTS	RAD54 inh	PvdQ inh	Rad54 DNA ctr
CNC(C)C#Cc1ccc2oc3cccc(OC)c3c(=O)c2c1 (stereo unspecified)	-	-	-	-	?	-	-
NC1=NC2(CCCCC2)n2c(nc3ccccc32)N1	-	-	-	.	-	-	.
Oc1cccc(Nc2c3ccccc3nc3ccccc23)c1	65	-	-	-	57	-	30µM
CC(C)N1CCc2c(sc(NC(=O)Cc3ccccc3)c2C(N)=O)C1	-	-	-	-	-	-	.
C[C@H](CO)N1C[C@H](C)[C@@H](CN(C)CC2CCCCC2)Oc2c(NC(=O)c3cnccn3)cccc2C1=O	.	.	.	.	-	.	.
Cc1cccc(-c2ccc([C@H]3[C@@H](CO)N4C(=O)CN(C(=O)NC5CCCCC5)C[C@@H]34)cc2)c1	.	.	.	-	.	.	.
NS(=O)(=O)c1ccc(NC(=O)COC(=O)/C=C/c2ccc([N+](=O)[O-])cc2)cc1	-	-	-	-	-	-	.
C[C@@H]1CN([C@H](C)CO)C(=O)c2cc(Br)cnc2O[C@@H]1CN(C)C(=O)c1ccccc1F	.	.	.	-	-	.	.
COc1ccccc1-c1cnc2c(c1)C(=O)N([C@H](C)CO)C[C@@H](C)[C@H](CN(C)C(=O)c1ccncc1)O2	.	.	.	-	-	.	.
Cc1cccc(S(=O)(=O)N[C@H]2CC[C@@H](CCNC(=O)CCN3CCCCC3)O[C@@H]2CO)c1	.	.	.	-	-	.	.
CC1CN(c2ccc([N+](=O)[O-])c(NCCOc3ccccc3)c2)CC(C)N1 (stereo unspecified)	-	-	-	-	-	-	.
CCN1CCN(CCCNC(=O)c2cc3c(=O)[nH]c4ccccc4c3s2)CC1	-	-	-	.	52	-	-
Cc1cc(NCCCN(C)C)n2c(nc3ccccc32)c1C#N	-	-	-	-	70	-	-
CCN(CC)CCNC(=O)c1cc2c(=O)n(C)c3ccccc3c2s1	-	-	-	-	62	-	-
Cc1cccc(-c2cc(N3CCCN(C)CC3)n3nccc3n2)c1	.	.	.	111.7	?	.	-
COC(=O)C[C@@H]1C=C[C@@H](NC(=O)c2ccccc2)[C@H](CO)O1	.	.	.	-	-	.	.
COc1ccc(NC(=O)C(C)Sc2nnc(C3CC3)n2C2CC2)cc1 (stereo unspecified)	-	-	-	-	-	-	.
COc1ccc(-c2oc3ncnc(NCCCN(C)C)c3c2-c2ccc(OC)cc2)cc1	-	-	-	-	74.7	-	-
Cc1cc(C)cc(OCC(O)CN2CCC(CN3C(=O)c4cccc5cccc(c45)C3=O)CC2)c1 (stereo unspecified)	52	-	-	-	66	-	-
CCCNc1nc2nc3ccccn3c(=O)c2cc1C(=O)NCCN1CCOCC1	-	-	-	-	?	-	-
C[C@@H]1CN([C@@H](C)CO)C(=O)c2cc(-c3ccncc3)cnc2O[C@@H]1CN(C)C(=O)Cc1cccnc1	.	.	.	.	-	.	.
O=C(NCCCN1CCCC1)c1cc2c(Cl)nc3ccccc3c2s1	-	-	-	-	?	-	-
CCNC(=O)c1cc2c(=O)n3cccc(C)c3nc2n(CCc2ccccc2)c1=N	-	-	-	.	50.3	-	-
C(=C/c1nccc2c1[nH]c1ccccc12)/c1ccc2c(c1)OCO2	64	-	-	-	59	-	-
CCOc1ccc(/C=N/NC(=O)c2nnn(-c3nonc3N)c2-c2ccc(OCC)cc2)cc1	-	-	-	-	-	-	.
COc1ccc2c3c([nH]c2c1)[C@@H](CO)N(C(=O)NC1CCCC1)CC31CN(S(C)(=O)=O)C1	.	.	.	-	.	.	.
CN1CCCN(c2cc(-c3ccc4ccccc4c3)nc3ccnn23)CC1	.	.	.	138.9	63.6	.	-
Cc1noc(C)c1NC(=O)Nc1ccc2c(c1)C(=O)N([C@@H](C)CO)C[C@@H](C)[C@H](CN(C)CC1CCCCC1)O2	.	.	.	-	-	.	.
CC(C)(C)Nc1c2ccccc2nc2ccccc12	-	-	-	-	-	-	.
